The nature of the first series: Induction of phospholipidosis in bovine corneal fibroblasts assessed as lamellar inclusion bodies after 72 hrs by light microscopy. The settings on record: cattle, corneal fibroblast. Set-up: species or system Bos taurus, Cornea.
For the compound `CN(C(=O)C(C)(C)c1cc(C(F)(F)F)cc(C(F)(F)F)c1)c1cnc(NCCO)cc1-c1ccccc1Cl`, the Activity entry is “Non-toxic”.
In the case of `CCN(CCO)CCCCOc1ccc2c(-c3ccc(Br)cc3)nsc2c1`, the Activity result is “Toxic”.
Still for that read-out and setting: for `CC(C)CC(N(C)C)C1(c2ccc(Cl)cc2)CCC1.Cl` (centres undefined) the value was “Toxic”; for `Cc1c(Cl)ccc2c1N1[C@H](CNC[C@H]1C)C2`, “Toxic”; for `CC(OCC1CC1)c1ccc2c(n1)N1[C@@H](CNC[C@H]1C)C2` (some centres undefined), “Toxic”.
`COc1cc(F)c(C(OC)C(=O)NCc2ccc(C(=N)N)cc2)c(F)c1.Cl` (centres undefined): the Activity result was “Non-toxic”.
On the same count and under the same terms, for `CCO[C@@H](C)c1ccc2c(n1)N1[C@@H](CNC[C@H]1C)C2.Cl` the value was “Non-toxic”.
On the same count and under the same terms, next, `COc1ccc(C2CCOCC2)c2sc(NC(=O)N(C)C3CCN(C)CC3)nc12`: “Toxic”; `CS(=O)(=O)O.Cc1cc(-c2cnccn2)nn1CCC(C)(C)NCC(=O)N1CCC[C@H]1C#N`: “Non-toxic”; `CC(C)COc1ccc(S(C)(=O)=O)cc1C(=O)N1Cc2cnc(C(F)(F)F)cc2C1`: “Non-toxic”.
The same measure, in the same setting: next, `COc1cc(-c2nc(N)c(CN)c(-c3ccc(Cl)cc3Cl)n2)cc(OC)c1OC`: “Toxic”.
For the compound `CC(C)(CCn1cnc(-c2cccnc2)c1)NCC(=O)N1CCC[C@H]1C#N.CS(=O)(=O)O`, the Activity result is reported as “Non-toxic”.
Same read-out and setting: next, `COc1ccc(S(=O)(=O)N(c2ccc(F)cc2)C2CCN([C@@H]3COCC[C@@]3(O)c3ccccc3)CC2)cc1`: “Non-toxic”; `Cc1cc(C#Cc2cn(-c3ccc(F)cc3)c(C)n2)ccn1`: “Non-toxic”.
Same read-out and setting: next, `CN1CCN([C@@H]2CCN(C(=O)c3cc(C(F)(F)F)cc(C(F)(F)F)c3)C[C@@H]2c2ccccc2)CC1`: “Toxic”; `Cc1cc(-c2cc(-c3ccccc3C)c(C(=O)NCc3cc(C(F)(F)F)cc(C(F)(F)F)c3)cn2)ccn1`: “Non-toxic”; `O=C(c1cc(C(F)(F)F)cc(C(F)(F)F)c1)N1CC[C@@H](N2CCOCC2)[C@@H](c2ccc(Cl)cc2)C1`: “Toxic”.
Still for that read-out and setting: for `CN(CC[C@H]1CC[C@H](CN2CCCCC2)CC1)C(=O)Oc1ccc(C(F)(F)F)cc1` the value was “Toxic”; for `C[C@@H]1CNC[C@H]2Cc3ccc(Cl)nc3N21`, “Non-toxic”.
As to `Cc1ccc2c(n1)N1[C@@H](CNC[C@H]1C)C2`, the Activity result is listed as “Non-toxic”.
The same measure, in the same setting: next, `C[C@H](C(N)=O)N1CCc2cc(OCc3cccc(F)c3)ccc2C1`: “Toxic”; `NCc1c(N)nc(-c2ccccc2)nc1-c1ccc(Cl)cc1Cl`: “Toxic”; `COc1cc2c(cc1OC)[C@@H]1C[C@H](N)[C@@H](N3C[C@@H](C)CC3=O)CN1CC2`: “Non-toxic”.
In the case of `NCC[C@H](O)C(=O)N[C@@H]1C[C@H](N)[C@@H](O[C@H]2O[C@H](CN)[C@@H](O)[C@H](O)[C@H]2O)[C@H](O)[C@H]1O[C@H]1O[C@H](CO)[C@@H](O)[C@H](N)[C@H]1O` [AMIKACIN], the Activity result was “Non-toxic”.
Still for that read-out and setting: for `CCCCc1oc2ccccc2c1C(=O)c1cc(I)c(OCCN(CC)CC)c(I)c1` [AMIODARONE] the value was “Toxic”.
Same read-out and setting: next, `O=C(N[C@H](CO)[C@H](O)c1ccc([N+](=O)[O-])cc1)C(Cl)Cl` [CHLORAMPHENICOL]: “Non-toxic”; `CN1CCN(C(c2ccccc2)c2ccc(Cl)cc2)CC1` (centres undefined) [CHLORCYCLIZINE]: “Toxic”; `CCN(CC)CCCC(C)Nc1ccnc2cc(Cl)ccc12` (centres undefined) [CHLOROQUINE]: “Toxic”.
Still for that read-out and setting: for `CC(C)(N)Cc1ccc(Cl)cc1` [CHLORPHENTERMINE] the value was “Toxic”; for `CN(C)CCCN1c2ccccc2Sc2ccc(Cl)cc21` [CHLORPROMAZINE], “Toxic”.
`CN(C)CCCC1(c2ccc(F)cc2)OCc2cc(C#N)ccc21` (centres undefined) [CITALOPRAM]: the Activity result is “Toxic”.
Same read-out and setting: for `CN(C)CCCN1c2ccccc2CCc2ccc(Cl)cc21` [CLOMIPRAMINE] the value was “Toxic”.
With `CN1CCN(C2=Nc3cc(Cl)ccc3Nc3ccccc32)CC1` [CLOZAPINE], the Activity result is recorded as “Toxic”.
The same measure, in the same setting: next, `CN1CCN(C(c2ccccc2)c2ccccc2)CC1` [CYCLIZINE]: “Toxic”; `CN1C(=O)CN=C(c2ccccc2)c2cc(Cl)ccc21` [DIAZEPAM]: “Non-toxic”.
The same measure, in the same setting: for `CC[C@H]1OC(=O)[C@H](C)[C@@H](O[C@H]2C[C@@](C)(OC)[C@@H](O)[C@H](C)O2)[C@H](C)[C@@H](O[C@@H]2O[C@H](C)C[C@H](N(C)C)[C@H]2O)[C@](C)(O)C[C@@H](C)C(=O)[C@H](C)[C@@H](O)[C@]1(C)O` [ERYTHROMYCIN] the value was “Non-toxic”; for `O=C(CCCN1CCC(O)(c2ccc(Cl)cc2)CC1)c1ccc(F)cc1` [HALOPERIDOL], “Toxic”; for `OCCOCCN1CCN(C(c2ccccc2)c2ccc(Cl)cc2)CC1` (centres undefined) [HYDROXYZINE], “Toxic”.
On the same count and under the same terms, for `CN(C)CCCN1c2ccccc2CCc2ccccc21` [IMIPRAMINE] the value was “Toxic”; for `CN(C)CCCn1c2c(c3ccccc31)CCCCCC2` [IPRINDOLE], “Toxic”; for `CNCCCC12CCC(c3ccccc31)c1ccccc12` [MAPROTILINE], “Toxic”.
For `Cc1cccc(CN2CCN(C(c3ccccc3)c3ccc(Cl)cc3)CC2)c1` (centres undefined) [MECLIZINE], the Activity result is given as “Toxic”.
Same read-out and setting: next, `C1CCC(C(CC2CCCCN2)C2CCCCC2)CC1` (centres undefined) [PERHEXILINE]: “Toxic”; `CCC1(c2ccccc2)C(=O)NC(=O)NC1=O` [PHENOBARBITAL]: “Non-toxic”; `CC(=O)Nc1ccc(N2CCN(CCCN(C)C)CC2)cc1` [PIPERAMIDE]: “Toxic”.
Same read-out and setting: for `CN(C)CCCN1c2ccccc2Sc2ccccc21` [PROMAZINE] the value was “Toxic”; for `CC(C)NCC(O)COc1cccc2ccccc12` (centres undefined) [PROPRANOLOL], “Toxic”; for `CCN(CC)CCCC(C)Nc1c2ccc(Cl)cc2nc2ccc(OC)cc12` (centres undefined) [QUINACRINE], “Toxic”.
Same read-out and setting: for `CS(=O)(=O)O.C[C@H](NCc1ccc(OCc2cccc(F)c2)cc1)C(N)=O` [SAFINAMIDE MESYLATE] the value was “Toxic”; for `[H]/N=C(/N)N[C@H]1[C@H](O)[C@@H](O)[C@H](O[C@@H]2O[C@@H](C)[C@](O)(C=O)[C@H]2O[C@@H]2O[C@@H](CO)[C@H](O)[C@@H](O)[C@@H]2NC)[C@@H](N/C(N)=N\[H])[C@@H]1O` [STREPTOMYCIN], “Non-toxic”.
Consider `CC/C(=C(\c1ccccc1)c1ccc(OCCN(C)C)cc1)c1ccccc1` [TAMOXIFEN], for which the Activity result is on record as “Toxic”.
For the compound `CCN(CC)CCOc1ccc2c(c1)C(=O)c1cc(OCCN(CC)CC)ccc1-2` [TILORONE], the Activity result is “Toxic”.
Same read-out and setting: for `CCCC[C@@H]1CC(=O)[C@]2(O)O[C@@H]3[C@@H](NC)[C@@H](O)[C@@H](NC)[C@H](O)[C@H]3O[C@@H]2O1` [TROSPECTOMYCIN] the value was “Non-toxic”; for `CCCC(CCC)C(=O)O` [VALPROIC ACID], “Non-toxic”; for GENTAMICIN, “Non-toxic”.

The nature of a further series: Induction of phospholipidosis in bovine corneal fibroblasts assessed as lamellar inclusion bodies at 7.5 uM after 72 hrs by light microscopy. On the set-up: species or system Bos taurus, Cornea. Particulars: cattle, corneal fibroblast. The procedure, abridged: (§1)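 Primary bovine corneal fibroblasts from collagenase-treated explants, passage 2–8, grown in DMEM/10% FCS/L-glutamine/antibiotics at 37 °C, 5% CO2. Confluent cells exposed 72 h to compound at 2.5, 5.0, 7.5, 10.0, 12.5, 15.0 or 20 μM (DMSO 1% where used). Controls: medium, 1% DMSO, imipramine 10 μM, in duplicate. Cells were fixed in 1% glutaraldehyde, stained overnight with 1% tannic acid, and black intracytoplasmic inclusions scored qualitatively by light microscopy.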
As for `CC(OCC1CC1)c1ccc2c(n1)N1[C@@H](CNC[C@H]1C)C2` (some centres undefined), the Activity result is given as “Toxic”.

Another series is described as follows: Induction of phospholipidosis in bovine corneal fibroblasts assessed as lamellar inclusion bodies at 20 uM after 72 hrs by light microscopy. Set-up: species or system Bos taurus, Cornea. Particulars: cattle, corneal fibroblast. The essentials:
as §1
For `Cc1c(Cl)ccc2c1N1[C@H](CNC[C@H]1C)C2`, the Activity entry was “Toxic”.
Still for that read-out and setting: next, `CCO[C@@H](C)c1ccc2c(n1)N1[C@@H](CNC[C@H]1C)C2.Cl`: “Toxic”.

A short description of another series: Induction of phospholipidosis in bovine corneal fibroblasts assessed as lamellar inclusion bodies at 2.5 to 20 uM after 72 hrs by light microscopy. Set-up: species or system Bos taurus, Cornea. The settings on record: cattle, corneal fibroblast. The essentials:
as §1
Regarding `C[C@@H]1CNC[C@H]2Cc3ccc(Cl)nc3N21`, the Activity entry was “Toxic”.

These data come from ChEMBL document CHEMBL1944531, “In silico assay for assessing phospholipidosis potential of small druglike molecules: training, validation, and refinement using several data sets” (J Med Chem, 2012).
